Laboratory results as given in ChEMBL document CHEMBL1154611 (J Med Chem, 2009).
Values after ≈ are worked out from the molar mass of the structure shown. Active and inactive are the calls of the source. The rule behind the calls is not given here.

How the values were obtained:
Motilin receptor = Motilin receptor (Oryctolagus cuniculus, UniProt A5A4K8); assay: Agonist activity at motilin receptor in rabbit smooth muscle assessed as maximal possible tissue contraction; type: functional
Outline: (§1)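 Rabbit smooth muscle contractility assay. EC50 is the concentration giving 50% of the maximal possible contraction. Tachyphylaxis is the % contractile response to an EC90 drug concentration after three cycles of administration and washout.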

[1] = biological target: Motilin receptor (Oryctolagus cuniculus) (UniProt A5A4K8); assay: Agonist activity at motilin receptor in rabbit smooth muscle assessed as tachyphylaxis at EC90 concentration after 4th dose; type: functional; outline: as §1
Streptococcus pneumoniae [2] = assay: Antibacterial activity against erythromycin-sensitive Streptococcus pneumoniae ATCC 6301; type: functional
Outline: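 MIC, the minimal growth inhibitory concentration, was determined in routine screening against the highly erythromycin-sensitive strain Streptococcus pneumoniae ATCC6301.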

Enterococcus faecalis = assay: Antimicrobial activity against Enterococcus faecalis; type: functional, organism-based
Outline: (§2)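 MIC was determined across a panel of about 200 clinical isolates from a variety of specimens held in a university clinical microbiology collection, with about 10 isolates per species. The panel covers gut flora and organisms commonly known to develop antibiotic resistance.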

Enterococcus faecium = assay: Antimicrobial activity against Enterococcus faecium; type: functional, organism-based; outline: as §2
Micrococcus luteus = assay: Antimicrobial activity against Micrococcus luteus; type: functional, organism-based; outline: as §2
Staphylococcus aureus = assay: Antimicrobial activity against Staphylococcus aureus; type: functional, organism-based; outline: as §2
Streptococcus equinus = assay: Antimicrobial activity against Streptococcus bovis; type: functional, organism-based; outline: as §2
Streptococcus pneumoniae [3] = assay: Antimicrobial activity against Streptococcus pneumoniae; type: functional, organism-based; outline: as §2
Streptococcus pyogenes = assay: Antimicrobial activity against Streptococcus pyogenes; type: functional, organism-based; outline: as §2
Corynebacterium jeikeium = assay: Antimicrobial activity against Corynebacterium jeikeium; type: functional, organism-based; outline: as §2
Corynebacterium sp. = assay: Antimicrobial activity against Corynebacterium sp.; type: functional, organism-based; outline: as §2
Lactobacillus sp. = assay: Antimicrobial activity against Lactobacillus sp.; type: functional, organism-based; outline: as §2
Escherichia coli = assay: Antimicrobial activity against Escherichia coli; type: functional, organism-based; outline: as §2
Klebsiella pneumoniae = assay: Antimicrobial activity against Klebsiella pneumoniae; type: functional, organism-based; outline: as §2
Proteus mirabilis = assay: Antimicrobial activity against Proteus mirabilis; type: functional, organism-based; outline: as §2
Haemophilus influenzae = assay: Antimicrobial activity against Haemophilus influenzae; type: functional, organism-based; outline: as §2
Moraxella catarrhalis = assay: Antimicrobial activity against Moraxella catarrhalis; type: functional, organism-based; outline: as §2
Bacteroides fragilis = assay: Antimicrobial activity against Bacteroides fragilis; type: functional, organism-based; outline: as §2
Clostridioides difficile = assay: Antimicrobial activity against Clostridium difficile; type: functional, organism-based; outline: as §2
Clostridium perfringens = assay: Antimicrobial activity against Clostridium perfringens; type: functional, organism-based
Outline: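 MIC determined across a panel of about 200 clinical strains that represent gut flora and species known to develop antibiotic resistance. The panel included about 10 Clostridium perfringens isolates, taken from a variety of clinical specimens and held in the University of Rochester Medical Center clinical microbiology collection.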

Cutibacterium acnes = assay: Antimicrobial activity against Propionibacterium acnes; type: functional, organism-based
Staphylococcus = assay: Antimicrobial activity against Staphylococcus coagulase; type: functional, organism-based; outline: as §2
hERG (KCNH2) [4] = biological target: T1, hERG (KCNH2) (Homo sapiens, UniProt Q12809); assay: Inhibition of human ERG expressed in HEK cells at 30 uM; type: cell-based, HEK293; settings: HEK cells expressing human ERG
hERG (KCNH2) [5] = biological target: T1, hERG (KCNH2); assay: Inhibition of human ERG expressed in HEK cells at 300 uM; type: cell-based, HEK293; settings: HEK cells expressing human ERG
[6] = biological target: Voltage-gated inwardly rectifying potassium channel KCNH2 (Homo sapiens, UniProt Q12809); assay: Inhibition of human ERG expressed in HEK cells; type: cell-based, HEK293
[7] = Ratio of IC50 for human ERG to EC50 for rabbit motilin receptor agonism; type: functional
Outline: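 The motilin EC50 came from the rabbit smooth muscle contraction assay, and the ratio of the two served as a cardiovascular safety predictor.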

T1 sequence (Q12809 whole entry): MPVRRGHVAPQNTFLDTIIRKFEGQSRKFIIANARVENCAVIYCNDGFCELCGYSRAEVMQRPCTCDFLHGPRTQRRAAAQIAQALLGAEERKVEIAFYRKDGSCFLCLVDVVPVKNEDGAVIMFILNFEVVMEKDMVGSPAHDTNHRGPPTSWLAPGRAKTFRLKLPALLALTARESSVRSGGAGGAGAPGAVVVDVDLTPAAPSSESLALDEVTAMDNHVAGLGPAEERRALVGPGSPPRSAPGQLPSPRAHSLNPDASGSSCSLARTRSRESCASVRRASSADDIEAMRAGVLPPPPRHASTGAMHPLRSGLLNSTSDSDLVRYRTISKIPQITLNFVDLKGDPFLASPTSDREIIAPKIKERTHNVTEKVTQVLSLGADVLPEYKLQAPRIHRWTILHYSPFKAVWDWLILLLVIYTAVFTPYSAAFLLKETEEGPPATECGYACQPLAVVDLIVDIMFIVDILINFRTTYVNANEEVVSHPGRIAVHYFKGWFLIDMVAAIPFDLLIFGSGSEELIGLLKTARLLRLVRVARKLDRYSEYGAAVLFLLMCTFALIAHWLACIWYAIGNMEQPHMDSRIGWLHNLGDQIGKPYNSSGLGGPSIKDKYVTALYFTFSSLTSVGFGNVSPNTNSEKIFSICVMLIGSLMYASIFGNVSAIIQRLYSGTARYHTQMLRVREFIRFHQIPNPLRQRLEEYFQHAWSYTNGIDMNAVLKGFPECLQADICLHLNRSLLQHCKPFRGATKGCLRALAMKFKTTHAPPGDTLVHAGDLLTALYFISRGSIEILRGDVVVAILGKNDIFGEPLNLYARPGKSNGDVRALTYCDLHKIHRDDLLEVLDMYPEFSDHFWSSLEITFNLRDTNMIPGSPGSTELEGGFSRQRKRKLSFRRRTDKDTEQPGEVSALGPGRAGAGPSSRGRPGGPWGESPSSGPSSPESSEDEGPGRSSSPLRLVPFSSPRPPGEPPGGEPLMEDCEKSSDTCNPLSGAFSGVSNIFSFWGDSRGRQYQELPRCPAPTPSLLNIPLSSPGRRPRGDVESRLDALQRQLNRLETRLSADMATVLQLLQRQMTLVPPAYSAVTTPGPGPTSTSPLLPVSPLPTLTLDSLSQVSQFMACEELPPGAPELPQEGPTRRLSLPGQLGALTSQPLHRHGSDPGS
Chain of Motilin receptor (A5A4K8 whole entry): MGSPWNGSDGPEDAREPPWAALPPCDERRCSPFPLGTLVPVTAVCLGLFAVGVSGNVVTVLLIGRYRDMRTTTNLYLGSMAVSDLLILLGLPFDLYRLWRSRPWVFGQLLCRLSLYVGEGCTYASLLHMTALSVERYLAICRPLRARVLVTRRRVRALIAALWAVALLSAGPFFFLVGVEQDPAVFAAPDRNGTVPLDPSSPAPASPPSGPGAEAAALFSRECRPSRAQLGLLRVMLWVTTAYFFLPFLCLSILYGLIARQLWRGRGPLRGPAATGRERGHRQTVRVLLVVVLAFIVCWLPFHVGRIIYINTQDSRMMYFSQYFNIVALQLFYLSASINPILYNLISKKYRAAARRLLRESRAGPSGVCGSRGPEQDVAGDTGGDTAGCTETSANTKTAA
Chain of Motilin receptor (Oryctolagus cuniculus) (A5A4K8 as listed by the source): as the sequence (A5A4K8 whole entry) above
Chain of Voltage-gated inwardly rectifying potassium channel KCNH2 (Q12809 whole entry): as the sequence (Q12809 whole entry) above

CC[C@H]1OC(=O)[C@H](C)[C@@H](O[C@H]2C[C@@](C)(OC)[C@@H](O)[C@H](C)O2)[C@H](C)[C@@H](O[C@@H]2O[C@H](C)C[C@H](N(C)C(C)C)[C@H]2O)[C@](C)(O)C[C@@H](C)[C@H](OCC(=O)NC)[C@H](C)[C@@H](O)[C@]1(C)O
EC50 (Motilin receptor): 58 nM
Activity [1]: 89%
MIC (Streptococcus pneumoniae [2]): > 128 µg/mL
Activity (Enterococcus faecalis): inactive
Activity (Enterococcus faecium): inactive
Activity (Micrococcus luteus): inactive
Activity (Staphylococcus aureus): inactive
Activity (Streptococcus equinus): inactive
Activity (Streptococcus pneumoniae [3]): inactive
Activity (Streptococcus pyogenes): inactive
Activity (Corynebacterium jeikeium): inactive
Activity (Corynebacterium sp.): inactive
Activity (Lactobacillus sp.): inactive
Activity (Escherichia coli): inactive
Activity (Klebsiella pneumoniae): inactive
Activity (Proteus mirabilis): inactive
Activity (Haemophilus influenzae): inactive
Activity (Moraxella catarrhalis): inactive
Activity (Bacteroides fragilis): inactive
Activity (Clostridioides difficile): inactive
Activity (Clostridium perfringens): inactive
Activity (Cutibacterium acnes): inactive
Activity (Staphylococcus): inactive

CC[C@H]1OC(=O)[C@H](C)[C@@H](O[C@H]2C[C@@](C)(OC)[C@@H](O)[C@H](C)O2)[C@H](C)[C@@H](O[C@@H]2O[C@H](C)C[C@H](N(C)C(C)C)[C@H]2O)[C@](C)(O)C[C@@H](C)[C@H](O)[C@H](C)[C@@H](O)[C@]1(C)O [3 9-DIHYDRO-N-DESMETHYL-N-ISOPROPYLERYTHROMYCIN A]
EC50 (Motilin receptor): 260 nM
Activity [1]: 85%
MIC (Streptococcus pneumoniae [2]): 32 µg/mL (≈ 41.9 µM)
inhibition at 30 µM (hERG (KCNH2) [4]): 80%
inhibition at 300 µM (hERG (KCNH2) [5]): 100%
IC50 [6]: 10000 nM
Ratio IC50/EC50 [7]: 38
